Measurements taken from paper PMC9073653 (RSC Advances, 2019).

Experiments:
human fibroblasts (HAF) = assay: SRB cytotoxicity assay, human fibroblasts HAF; type: cell-based; details: Fibroblast, 96 h, read-out: IC50 HAF
DU145 cells [1] = assay: SRB antiproliferative assay, DU145; type: cell-based, human; details: in DU145 cells
PC3 cells = assay: SRB antiproliferative assay, PC3; type: cell-based, human; details: in PC3 cells
DU145 cells [2] = assay: Cell cycle analysis by PI staining and flow cytometry; type: cell-based, human; details: 10 μM, 24 h, control 9.66%
DU145 cells [3] = assay: Transwell migration assay; type: cell-based, human; details: 10 μM, 24 h
22RV1 cells = assay: SRB antiproliferative assay, 22RV1; type: cell-based; details: Homo sapiens, 22Rv1, read-out: IC50 22RV1
In short: (§1)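 AR-positive human prostate cancer line, tested in vitro for antiproliferative activity by sulforhodamine B (SRB) staining, with IC50 as the read-out.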

[4] = test system: DU145, PC3 and PC3M cell lines; assay: SRB antiproliferative assay, CRPC cell lines together; type: cell-based, human; details: across DU145, PC3 and PC3M
[5] = test system: PARP and CL.PARP in DU145 cells; assay: Western blot of PARP and cleaved PARP; type: cell-based, human
LNCaP cells = assay: SRB antiproliferative assay, LNCaP; type: cell-based; details: Homo sapiens, read-out: IC50 LNCaP
In short: as §1

DU145 cells [6] = assay: Wound healing migration assay; type: cell-based, human; details: 10 μM, 24 h

Row | Compound | IC50 (human fibroblasts (HAF)) | also measured
1 | C#CCOC(=O)C[C@H]1Oc2ccccc2C(=O)[C@]1(C)[N+](=O)[O-] [Compound 6] | > 100 µM | 
2 | C[C@]1([N+](=O)[O-])C(=O)c2ccccc2O[C@@H]1CC(=O)OCc1ccccc1 [Compound 10] | > 100 µM | 
3 | C[C@]1([N+](=O)[O-])C(=O)c2ccccc2O[C@@H]1CC(N)=O [Compound 11] | > 100 µM | 
4 | CNC(=O)C[C@H]1Oc2ccccc2C(=O)[C@]1(C)[N+](=O)[O-] [Compound 12] | > 100 µM | 
5 | CCNC(=O)C[C@H]1Oc2ccccc2C(=O)[C@]1(C)[N+](=O)[O-] [Compound 13] | > 100 µM | 
6 | C#CCNC(=O)C[C@H]1Oc2ccccc2C(=O)[C@]1(C)[N+](=O)[O-] [Compound 14] | > 100 µM | 
7 | CCCCNC(=O)C[C@H]1Oc2ccccc2C(=O)[C@]1(C)[N+](=O)[O-] [Compound 15] | > 100 µM | 
8 | CC(C)(C)NC(=O)C[C@H]1Oc2ccccc2C(=O)[C@]1(C)[N+](=O)[O-] [Compound 16] | > 100 µM | 
9 | CCCCCCCCNC(=O)C[C@H]1Oc2ccccc2C(=O)[C@]1(C)[N+](=O)[O-] [Compound 17] | > 100 µM | 
10 | C[C@]1([N+](=O)[O-])C(=O)c2ccccc2O[C@@H]1CC(=O)NC1CCCCC1 [Compound 18] | > 100 µM | 
11 | C[C@]1([N+](=O)[O-])C(=O)c2ccccc2O[C@@H]1CC(=O)NC12CC3CC(CC(C3)C1)C2 [Compound 19] | > 100 µM | more potent antiproliferative activity than cisplatin (DU145 cells [1]): 1.6 fold; more potent antiproliferative activity than cisplatin (PC3 cells): 5.9 fold
12 | C[C@]1([N+](=O)[O-])C(=O)c2ccccc2O[C@@H]1CC(=O)Nc1ccccc1 [Compound 20] | > 100 µM | 
13 | C[C@]1([N+](=O)[O-])C(=O)c2ccccc2O[C@@H]1CC(=O)NCc1ccccc1 [Compound 21] | > 100 µM | 
14 | C[C@]1([N+](=O)[O-])C(=O)c2ccccc2O[C@@H]1CC(=O)Nc1nccs1 [Compound 22] | > 100 µM | 
15 | C[C@]1([N+](=O)[O-])C(=O)c2ccccc2O[C@@H]1CC(=O)Nc1ncccn1 [Compound 23] | > 100 µM | 
16 | C[C@]1([N+](=O)[O-])C(=O)c2ccccc2O[C@@H]1CC(=O)Nc1ccc2[nH]ccc2c1 [Compound 24] | > 100 µM | 
17 | C[C@]1([N+](=O)[O-])C(=O)c2ccccc2O[C@@H]1CC(=O)NNc1nc2ccccc2s1 [Compound 26] | > 100 µM | 

Row | Compound | IC50 (human fibroblasts (HAF)) | also measured
18 | CN(C(=O)C[C@H]1Oc2ccccc2C(=O)[C@]1(C)[N+](=O)[O-])C1CCCCC1 [Compound 27] | > 100 µM | 
19 | CN(C)C(=O)C[C@H]1Oc2ccccc2C(=O)[C@]1(C)[N+](=O)[O-] [Compound 28] | > 100 µM | 
20 | C[C@]1([N+](=O)[O-])C(=O)c2ccccc2O[C@@H]1CC(=O)NC1CCCC1 [Compound 29] | > 100 µM | 
21 | C[C@]1([N+](=O)[O-])C(=O)c2ccccc2O[C@@H]1CC(=O)NCC1CCCCC1 [Compound 31] | > 100 µM | 
22 | CC12CC3CC(C)(C1)CC(NC(=O)C[C@H]1Oc4ccccc4C(=O)[C@]1(C)[N+](=O)[O-])(C3)C2 [Compound 32] | > 100 µM | 
23 | CC[C@]1([N+](=O)[O-])C(=O)c2ccccc2O[C@@H]1CC(=O)NC12CC3CC(CC(C3)C1)C2 [Compound 33] | > 100 µM | 
24 | CC[C@]1([N+](=O)[O-])C(=O)c2ccccc2O[C@@H]1CC(=O)NC1CCCCC1 [Compound 34] | > 100 µM | 
25 | C[C@]1([N+](=O)[O-])C(=O)c2cc(C(F)(F)F)ccc2O[C@@H]1CC(=O)NC12CC3CC(CC(C3)C1)C2 [Compound 35] | > 100 µM | 
26 | C[C@]1([N+](=O)[O-])C(=O)c2cc(F)ccc2O[C@@H]1CC(=O)NC12CC3CC(CC(C3)C1)C2 [Compound 36] | > 100 µM | percentage of G2/M phase cells (DU145 cells [2]): 0%; migration rate in comparison with control (DU145 cells [3]): 23.94%; IC50 (22RV1 cells): 7.43 µM; times more potent than the positive compound cisplatin [4]: 2.3–19.4 times; expression of PARP and CL.PARP [5]: promote the PARP to CL. PARP; IC50 (LNCaP cells): 4.4 µM; cell migration ability, wound healing (DU145 cells [6]): notably inhibited
27 | C[C@]1([N+](=O)[O-])C(=O)c2cc(Cl)ccc2O[C@@H]1CC(=O)NC12CC3CC(CC(C3)C1)C2 [Compound 37] | > 100 µM | 
28 | C[C@]1([N+](=O)[O-])C(=O)c2cc(Br)ccc2O[C@@H]1CC(=O)NC12CC3CC(CC(C3)C1)C2 [Compound 38] | 3.67 ± 0.56 µM | 
29 | COc1ccc2c(c1)C(=O)[C@](C)([N+](=O)[O-])[C@@H](CC(=O)NC13CC4CC(CC(C4)C1)C3)O2 [Compound 40] | > 100 µM | 
30 | C[C@]1([N+](=O)[O-])C(=O)c2c(F)cccc2O[C@@H]1CC(=O)NC12CC3CC(CC(C3)C1)C2 [Compound 41] | > 100 µM | 
31 | C[C@]1([N+](=O)[O-])C(=O)c2ccc(F)cc2O[C@@H]1CC(=O)NC12CC3CC(CC(C3)C1)C2 [Compound 42] | > 100 µM | 
32 | C[C@]1([N+](=O)[O-])C(=O)c2cccc(F)c2O[C@@H]1CC(=O)NC12CC3CC(CC(C3)C1)C2 [Compound 43] | > 100 µM | 
33 | C[C@]1(N)C(=O)c2cc(F)ccc2O[C@@H]1CC(=O)NC12CC3CC(CC(C3)C1)C2 [Compound 44] | > 100 µM | 
34 | CC(=O)O[C@@]12CO[C@@H]1C[C@H](O)[C@@]1(C)C(=O)[C@H](O)C3=C(C)[C@@H](OC(=O)[C@H](O)[C@@H](NC(=O)OC(C)(C)C)c4ccccc4)C[C@@](O)([C@@H](OC(=O)c4ccccc4)[C@H]21)C3(C)C [Docetaxel, reference compound] | 0.157 ± 0.031 µM | 
